Data published in ChEMBL document CHEMBL1136954, “Toward the back-up of boceprevir (SCH 503034): discovery of new extended P4-capped ketoamide inhibitors of hepatitis C virus NS3 serine protease with improved potency and pharmacokinetic profiles” (J Med Chem, 2009).

Columns and labels:
[1] = Inhibition of HCV NS4A-tethered single chain NS3 serine protease by spectrophotometric assay; parameters: species or system Hepacivirus hominis
Summary of the method: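 Continuous assay with NS4A-tethered single-chain NS3 serine protease; potency given as Ki*.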

Hepatitis C virus = test: Antiviral activity against Hepatitis C virus genotype 1 infected in human hepatocytes by replicon assay; type: functional, Hepacivirus hominis; conditions: genotype 1, Hepatocyte
Summary of the method: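 HCV genotype 1 replicon cell assay; EC90 reported, within 3-fold at 95% confidence for a single assay and within 2-fold for multiple assays.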

[2] = Cytotoxicity against human hepatocytes assessed as effect on GAPDH RNA level […]; type: cell-based, Hepatocyte
Summary of the method: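 Counter-screen for cellular toxicity measuring GAPDH; CC50 reported.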

[3] = AUC (0 to 6 hrs) in rat at 10 mg/kg, po; type: ADME, organism-based; parameters: time < 6 hr, dose 10 mg/kg, route oral; conditions: plasma
[4] = Drug level in rat liver at 10 mg/kg, po after 6 hrs; type: ADME, organism-based; parameters: dose 10 mg/kg, route oral; conditions: read-out: Drug uptake
Summary of the method: (§1)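 Rapid rat oral screen, 2 animals, PO vehicle 40% HPBCD; compound concentration measured in liver at 6 h, or at 8 h where footnoted; plasma AUC taken over 0-6 h.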

[5] = AUC in rat at 10 mg/kg, po; type: ADME, organism-based; parameters: dose 10 mg/kg, route oral; conditions: plasma
Summary of the method: (§2)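 Rats dosed PO and IV at 10 mpk, 3 animals per route; IV given in 40% HPBCD, PO in 0.4% MC.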

[6] = AUC in rat at 10 mg/kg, iv; type: ADME, organism-based; parameters: dose 10 mg/kg, route intravenous; conditions: plasma
[7] = Half life in rat at 10 mg/kg, iv; type: ADME, organism-based; parameters: dose 10 mg/kg, route intravenous; conditions: in vivo; summary of the method: as §2
[8] = Clearance in rat at 10 mg/kg, po and at 10 mg/kg, iv; type: ADME, organism-based; conditions: in vivo; summary of the method: as §2
[9] = Volume of distribution at steady state in rat at 10 mg/kg, po and at 10 mg/kg, iv; type: ADME, organism-based; conditions: in vivo, read-out: Vdss; summary of the method: as §2
[10] = Oral bioavailability in rat at 10 mg/kg; type: ADME, organism-based; conditions: in vivo; summary of the method: as §2
[11] = AUC in cynomolgus monkey at 3 mg/kg, po; type: ADME, organism-based, Macaca fascicularis; parameters: dose 3 mg/kg, route oral; conditions: plasma
Summary of the method: (§3)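 Cynomolgus monkey dosed PO and IV at 3 mpk, 3 animals per route; IV vehicle 20% HPBCD, PO vehicle 0.4% MC. AUC in µM·h, t1/2 in h, clearance mL/min/kg, Vd(ss) L/kg, F in %.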

[12] = AUC in cynomolgus monkey at 3 mg/kg, iv; type: ADME, organism-based, Macaca fascicularis; parameters: dose 3 mg/kg, route intravenous; conditions: plasma; summary of the method: as §3
[13] = Half life in cynomolgus monkey at 3 mg/kg, iv; type: ADME, organism-based, Macaca fascicularis; parameters: dose 3 mg/kg, route intravenous; conditions: in vivo; summary of the method: as §3
[14] = Clearance in cynomolgus monkey at 3 mg/kg, po and at 3 mg/kg, iv; type: ADME, organism-based, Macaca fascicularis; conditions: in vivo; summary of the method: as §3
[15] = Volume of distribution at steady state in cynomolgus monkey at 3 mg/kg, po and at 3 mg/kg, iv; type: ADME, organism-based, Macaca fascicularis; conditions: in vivo, read-out: Vdss; summary of the method: as §3
[16] = Oral bioavailability in cynomolgus monkey at 3 mg/kg; type: ADME, organism-based, Macaca fascicularis; conditions: in vivo; summary of the method: as §3
[17] = Metabolic stability in cynomolgus monkey urine assessed as recovery of radioactivity at 2 mg/kg, po after 24 hrs; type: ADME, organism-based, Macaca fascicularis; parameters: dose 2 mg/kg, route oral; conditions: in vivo
Summary of the method: (§4)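 Two cynomolgus monkeys given the 14C-labelled ketoamide orally at 2 mg/kg; radioactivity collected in bile and urine over 0-24 h and expressed as % of oral dose; plasma also sampled.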

[18] = Metabolic stability in cynomolgus monkey bile assessed as recovery of radioactivity at 2 mg/kg, po after 24 hrs; type: ADME, organism-based, Macaca fascicularis; parameters: dose 2 mg/kg, route oral; conditions: in vivo; summary of the method: as §4
[19] = Drug level in rat liver at 10 mg/kg, po after 8 hrs; type: ADME, organism-based; parameters: dose 10 mg/kg, route oral; conditions: read-out: Drug uptake; summary of the method: as §1

With `CC(C)[C@H](NC(=O)N[C@H](C(=O)N1C[C@H]2[C@@H]([C@H]1C(=O)NC(CC1CC1)C(=O)C(N)=O)C2(C)C)C(C)(C)C)C(=O)C1CC1` (mixture of isomers) the Ki [1] was 0.007 µM, the EC90 (Hepatitis C virus) was 0.1 µM and the CC50 [2] was > 5 µM. It also gave an AUC(0-t) at 6 h [3] of 120 nM·h.

In the case of `C#CCCC(NC(=O)[C@@H]1[C@@H]2[C@H](CN1C(=O)[C@@H](NC(=O)N[C@H](C(=O)C1CC1)C1CCCCC1)C(C)(C)C)C2(C)C)C(=O)C(=O)NC1CC1` (mixture of isomers), the Ki [1] is reported as 0.004 µM, the EC90 (Hepatitis C virus) is reported as 0.055 µM and the CC50 [2] is reported as > 5 µM. For the same compound, the AUC(0-t) at 6 h [3] was 11000 nM·h and the concentration at 6 h [4] was 2.9 µM.

For `CC(C)[C@H](NC(=O)N[C@H](C(=O)N1C[C@H]2[C@@H]([C@H]1C(=O)NC(CC1CC1)C(=O)C(N)=O)C2(C)C)C(C)(C)C)C(=O)c1nccs1` (mixture of isomers), the Ki [1] was 0.009 µM, the EC90 (Hepatitis C virus) was 0.09 µM and the CC50 [2] was > 5 µM. The AUC(0-t) at 6 h [3] was 150 nM·h.

With `CC(C)[C@H](NC(=O)N[C@H](C(=O)N1C[C@H]2[C@@H]([C@H]1C(=O)NC(CC1CC1)C(=O)C(N)=O)C2(C)C)C(C)(C)C)C(=O)c1ccccn1` (mixture of isomers) the Ki [1] was 0.008 µM, the EC90 (Hepatitis C virus) was 0.2 µM and the CC50 [2] was > 5 µM. It also gave an AUC(0-t) at 6 h [3] of 420 nM·h.

For `C#CCCC(NC(=O)[C@@H]1[C@@H]2[C@H](CN1C(=O)[C@@H](NC(=O)N[C@H](C(=O)C1CC1)C1CCCCC1)C(C)(C)C)C2(C)C)C(=O)C(=O)NCC=C` (mixture of isomers), the Ki [1] was 0.009 µM, the EC90 (Hepatitis C virus) was 0.25 µM and the CC50 [2] was > 5 µM. The AUC(0-t) at 6 h [3] was 24000 nM·h and the concentration at 6 h [4] was 8.5 µM.

For `C=CCNC(=O)C(=O)C(CCC)NC(=O)[C@@H]1[C@@H]2[C@H](CN1C(=O)[C@@H](NC(=O)N[C@H](C(=O)C1CC1)C1CCCCC1)C(C)(C)C)C2(C)C` (mixture of isomers), the Ki [1] was 0.01 µM, the EC90 (Hepatitis C virus) was 0.5 µM and the CC50 [2] was > 5 µM. For the same compound, the AUC(0-t) at 6 h [3] was 55000 nM·h.

For `CC(C)(C)[C@H](NC(=O)N[C@H](C(=O)c1ccccn1)C1CCCCC1)C(=O)N1C[C@H]2[C@@H]([C@H]1C(=O)NC(CC1CC1)C(=O)C(N)=O)C2(C)C` (mixture of isomers), the Ki [1] was 0.007 µM, the EC90 (Hepatitis C virus) was 0.09 µM and the CC50 [2] was > 5 µM. It also gave an AUC(0-t) at 6 h [3] of 1400 nM·h and a concentration at 6 h [4] of 0.8 µM.

For `CC(C)(C)[C@H](NC(=O)NC1(C(=O)OCc2ccsc2)CCCCC1)C(=O)N1C[C@H]2[C@@H]([C@H]1C(=O)NC(CC1CC1)C(=O)C(N)=O)C2(C)C` (mixture of isomers), the Ki [1] was 0.031 µM, the EC90 (Hepatitis C virus) was 0.02 µM and the CC50 [2] was > 5 µM.

With `CC(C)[C@H](NC(=O)N[C@H](C(=O)N1C[C@H]2[C@@H]([C@H]1C(=O)NC(CC1CC1)C(=O)C(N)=O)C2(C)C)C(C)(C)C)C(=O)c1ccccc1` (mixture of isomers) the Ki [1] was 0.005 µM, the EC90 (Hepatitis C virus) was 0.08 µM and the CC50 [2] was > 5 µM. The AUC [5] was 260 nM·h.

In the case of `C=CCNC(=O)C(=O)C(CCC)NC(=O)[C@@H]1[C@@H]2[C@H](CN1C(=O)[C@@H](NC(=O)N[C@H](C(=O)C1CC1)C(C)C)C(C)(C)C)C2(C)C` (mixture of isomers), the Ki [1] is reported as 0.025 µM, the EC90 (Hepatitis C virus) is reported as 0.6 µM and the CC50 [2] is reported as > 5 µM. It also gave an AUC(0-t) at 6 h [3] of 26000 nM·h.

For `CC(C)(C)[C@H](NC(=O)NC1(C(=O)OCc2ccccc2)CCCCC1)C(=O)N1C[C@H]2[C@@H]([C@H]1C(=O)NC(CC1CC1)C(=O)C(N)=O)C2(C)C` (mixture of isomers), the Ki [1] was 0.049 µM, the EC90 (Hepatitis C virus) was 0.02 µM and the CC50 [2] was > 5 µM. It also gave an AUC [6] of 9300 nM·h, a half-life [7] of 2.9 h and a clearance [8] of 1.68 L/h/kg. For the same compound, the Vd [9] was 3.5 L/kg, the bioavailability [10] was 0% and the AUC [11] was 50 nM·h. The AUC [12] was 3400 nM·h, the half-life [13] was 3.1 h and the clearance [14] was 2.58 L/h/kg. The Vd [15] was 1.7 L/kg, the bioavailability [16] was 3% and the Stability [17] was 0.8%. It also gave a Stability [18] of 4.3%.

With `C#CCCC(NC(=O)[C@@H]1[C@@H]2[C@H](CN1C(=O)[C@@H](NC(=O)N[C@H](C(=O)C1CC1)C(C)C)C(C)(C)C)C2(C)C)C(=O)C(=O)NC1CC1` (mixture of isomers) the Ki [1] was 0.008 µM, the EC90 (Hepatitis C virus) was 0.07 µM and the CC50 [2] was > 5 µM. For the same compound, the AUC(0-t) at 6 h [3] was 4800 nM·h and the concentration at 6 h [4] was 0.9 µM.

With `CC(C)(C)[C@H](NC(=O)N[C@H](C(=O)C1CC1)C1CCCCC1)C(=O)N1C[C@H]2[C@@H]([C@H]1C(=O)NC(CC1CC1)C(=O)C(N)=O)C2(C)C` (mixture of isomers) the Ki [1] was 0.008 µM, the EC90 (Hepatitis C virus) was 0.1 µM and the CC50 [2] was > 5 µM. For the same compound, the AUC(0-t) at 6 h [3] was 1400 nM·h and the concentration at 6 h [4] was 2.7 µM.

For `CC1(NC(=O)N[C@H](C(=O)N2C[C@H]3[C@@H]([C@H]2C(=O)NC(CC2CC2)C(=O)C(N)=O)C3(C)C)C(C)(C)C)CCCCC1` (mixture of isomers), the Ki [1] was 0.009 µM, the EC90 (Hepatitis C virus) was 0.2 µM and the CC50 [2] was > 5 µM.

In the case of `CC(C)(C)NC(=O)N[C@H](C(=O)N1C[C@H]2[C@@H]([C@H]1C(=O)NC(CC1CCC1)C(=O)C(N)=O)C2(C)C)C(C)(C)C` (stereo partly specified) [BOCEPREVIR], the Ki [1] is reported as 0.014 µM, the EC90 (Hepatitis C virus) is reported as 0.35 µM and the CC50 [2] is reported as > 5 µM. The AUC(0-t) at 6 h [3] was 140 nM·h and the concentration at 8 h [19] was 0.3 µM.
